Assays:
Vero = experiment: Antiviral activity against herpes simplex virus type 1 (KOS strain) grown on human foreskin fibroblast cells determined by vedduction in plaque formation upon incubation at 37 degrees C with the compound dissolved in DMSO until plaque were formed; type: functional, cell-based
Procedure, shortened: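 HSV-1 KOS, about 50 PFU per well, was adsorbed for 1 h at 37 °C. The inoculum was then replaced with drug dilutions from 200-fold DMSO stocks in DMEM containing 10% FBS and 0.8% carboxymethyl cellulose. Cultures were kept at 37 °C until plaques appeared. Plaques were counted microscopically or by crystal violet staining (0.1% in 20% ethanol). IC50 came from linear regression of % inhibition relative to the uninhibited control.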

[1] = target: T1, DNA polymerase alpha catalytic subunit (Homo sapiens, UniProt P09884); experiment: Inhibition of human alpha DNA polymerase (95 uL) activity in a solution containg […] HEPES (pH 7.5) upon incubation for 12 minutes at 26 degrees C with the compound dissolved in DMSO
T1 sequence (P09884 whole entry): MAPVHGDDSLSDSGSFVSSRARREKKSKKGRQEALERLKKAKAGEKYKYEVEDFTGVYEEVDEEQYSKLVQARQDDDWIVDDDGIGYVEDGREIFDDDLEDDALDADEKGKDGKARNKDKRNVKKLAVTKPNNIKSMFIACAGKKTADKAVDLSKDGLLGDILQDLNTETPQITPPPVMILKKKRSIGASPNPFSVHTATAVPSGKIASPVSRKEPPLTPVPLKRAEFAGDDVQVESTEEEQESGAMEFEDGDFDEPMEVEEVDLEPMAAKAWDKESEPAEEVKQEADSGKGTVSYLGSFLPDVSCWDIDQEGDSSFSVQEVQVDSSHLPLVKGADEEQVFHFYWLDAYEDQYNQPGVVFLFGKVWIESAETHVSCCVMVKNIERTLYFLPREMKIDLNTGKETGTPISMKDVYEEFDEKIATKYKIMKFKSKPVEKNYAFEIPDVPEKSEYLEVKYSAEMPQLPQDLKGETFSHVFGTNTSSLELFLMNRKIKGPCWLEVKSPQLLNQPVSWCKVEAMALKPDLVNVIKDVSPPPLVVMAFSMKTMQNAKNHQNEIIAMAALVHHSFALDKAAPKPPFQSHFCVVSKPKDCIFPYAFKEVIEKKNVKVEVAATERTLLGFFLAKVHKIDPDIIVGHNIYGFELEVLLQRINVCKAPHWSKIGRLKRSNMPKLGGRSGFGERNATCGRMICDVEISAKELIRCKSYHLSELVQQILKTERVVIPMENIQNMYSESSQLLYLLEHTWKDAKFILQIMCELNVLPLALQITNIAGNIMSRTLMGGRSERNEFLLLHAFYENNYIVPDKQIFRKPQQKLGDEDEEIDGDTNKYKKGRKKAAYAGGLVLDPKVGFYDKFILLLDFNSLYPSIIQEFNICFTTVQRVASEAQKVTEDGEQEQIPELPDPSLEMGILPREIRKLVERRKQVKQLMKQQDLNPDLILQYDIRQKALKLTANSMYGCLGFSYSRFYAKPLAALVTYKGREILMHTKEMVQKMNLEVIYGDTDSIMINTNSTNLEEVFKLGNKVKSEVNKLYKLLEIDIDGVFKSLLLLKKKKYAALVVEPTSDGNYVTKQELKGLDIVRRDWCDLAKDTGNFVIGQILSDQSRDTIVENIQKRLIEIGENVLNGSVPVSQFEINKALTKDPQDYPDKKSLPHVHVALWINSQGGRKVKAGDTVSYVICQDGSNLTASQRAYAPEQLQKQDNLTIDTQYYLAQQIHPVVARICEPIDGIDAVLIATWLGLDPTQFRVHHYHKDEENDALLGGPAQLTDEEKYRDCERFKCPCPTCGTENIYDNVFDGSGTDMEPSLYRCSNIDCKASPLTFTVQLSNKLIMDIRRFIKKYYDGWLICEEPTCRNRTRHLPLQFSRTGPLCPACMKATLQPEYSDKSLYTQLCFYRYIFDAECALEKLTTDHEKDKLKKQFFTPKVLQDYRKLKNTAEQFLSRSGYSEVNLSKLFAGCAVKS

[2] = target: T2, DNA polymerase catalytic subunit (Varicella-zoster virus (strain Dumas) (HHV-3) (Human herpesvirus 3), UniProt P09252); experiment: Inhibition of Varicella-Zoster virus DNA polymerase (95 uL) activity in a solution containing […] HEPES (pH 7.5), incubation for 12 minutes at 26 degrees C; parameters: species or system Human alphaherpesvirus 3
T2 sequence (P09252 whole entry): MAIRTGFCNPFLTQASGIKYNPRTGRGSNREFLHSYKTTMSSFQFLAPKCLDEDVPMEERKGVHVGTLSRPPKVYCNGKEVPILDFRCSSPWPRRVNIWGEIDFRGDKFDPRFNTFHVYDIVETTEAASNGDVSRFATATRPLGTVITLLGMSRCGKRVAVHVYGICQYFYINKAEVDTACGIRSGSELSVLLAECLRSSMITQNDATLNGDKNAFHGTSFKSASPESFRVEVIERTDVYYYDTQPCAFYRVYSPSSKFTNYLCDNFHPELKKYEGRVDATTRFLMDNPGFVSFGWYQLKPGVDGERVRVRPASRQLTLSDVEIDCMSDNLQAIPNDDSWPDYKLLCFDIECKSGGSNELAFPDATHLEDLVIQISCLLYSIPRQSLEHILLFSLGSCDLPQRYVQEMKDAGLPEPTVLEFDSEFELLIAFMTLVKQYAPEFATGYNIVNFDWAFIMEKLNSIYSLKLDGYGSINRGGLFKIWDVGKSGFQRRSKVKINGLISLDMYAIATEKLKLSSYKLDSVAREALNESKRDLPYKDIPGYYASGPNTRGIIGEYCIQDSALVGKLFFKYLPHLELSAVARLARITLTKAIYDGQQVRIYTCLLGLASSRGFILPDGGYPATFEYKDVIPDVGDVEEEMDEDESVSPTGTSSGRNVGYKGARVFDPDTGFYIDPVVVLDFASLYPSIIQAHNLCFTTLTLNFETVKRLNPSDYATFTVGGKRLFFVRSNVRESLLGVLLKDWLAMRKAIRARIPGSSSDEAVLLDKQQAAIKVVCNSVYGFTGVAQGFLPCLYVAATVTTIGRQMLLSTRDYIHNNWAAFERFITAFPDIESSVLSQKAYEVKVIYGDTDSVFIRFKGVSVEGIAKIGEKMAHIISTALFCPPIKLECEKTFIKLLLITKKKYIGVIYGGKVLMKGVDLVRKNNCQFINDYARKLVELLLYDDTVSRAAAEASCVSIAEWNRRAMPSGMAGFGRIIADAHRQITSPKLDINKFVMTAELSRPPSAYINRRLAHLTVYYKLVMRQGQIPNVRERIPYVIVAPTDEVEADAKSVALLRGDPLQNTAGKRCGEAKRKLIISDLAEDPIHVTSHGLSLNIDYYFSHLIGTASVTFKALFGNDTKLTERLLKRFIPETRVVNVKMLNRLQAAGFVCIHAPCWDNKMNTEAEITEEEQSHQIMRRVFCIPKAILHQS

Cn1cc(C(=O)NCc2ccc(Cl)cc2)c(=O)c2cc(CN3CCOCC3)ccc21
IC50 (Vero): 3.5 µM | IC50 [1]: > 40 µM

O=C(NCc1ccc(Cl)cc1)c1cnc2ccc(CCCO)cc2c1O
IC50 (Vero): 7.4 µM | IC50 [1]: > 40 µM | IC50 [2]: 70 nM

Cn1cc(C(=O)NCc2ccc(Cl)cc2)c(=O)c2cc(CN3CCOCC3)sc21
IC50 (Vero): 3.7 µM | IC50 [1]: > 40 µM | IC50 [2]: 770 nM
